# FLuc inh counter – Photinus pyralis luciferase inhibition counter-screen | AID 1006 | ATPLite firefly luciferase biochemical luminescence, 10 min | P08659 | inhibition, % at 10 µM | actives 1.5% (n = 200,000);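 active means inhibition above about 50% when tested at 10 µM, limit read from the data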
# Target sequence (P08659 whole entry, looked up): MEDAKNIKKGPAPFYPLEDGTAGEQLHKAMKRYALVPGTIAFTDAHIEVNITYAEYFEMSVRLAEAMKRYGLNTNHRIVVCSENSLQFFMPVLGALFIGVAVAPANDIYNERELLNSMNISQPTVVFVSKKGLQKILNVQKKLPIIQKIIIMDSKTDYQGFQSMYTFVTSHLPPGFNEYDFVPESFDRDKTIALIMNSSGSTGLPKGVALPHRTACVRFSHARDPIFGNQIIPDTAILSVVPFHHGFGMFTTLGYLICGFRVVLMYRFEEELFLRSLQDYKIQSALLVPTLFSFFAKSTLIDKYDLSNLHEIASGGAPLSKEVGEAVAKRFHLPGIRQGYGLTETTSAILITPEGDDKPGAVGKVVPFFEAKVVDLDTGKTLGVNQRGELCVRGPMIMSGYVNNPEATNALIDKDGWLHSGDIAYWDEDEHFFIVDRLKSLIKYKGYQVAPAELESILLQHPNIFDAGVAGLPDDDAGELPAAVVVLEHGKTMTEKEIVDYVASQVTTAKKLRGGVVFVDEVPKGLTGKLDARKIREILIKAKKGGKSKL
# Diaph inh CS – diaphorase inhibition or chemical oxidation counter-screen | diaphorase resazurin-to-resorufin fluorescence, NADH, 16 min; bacterial (C. kluyveri) enzyme, not human | inhibition, % at 20 µM | actives 0.69% (n = 190,000);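 active means primary screen inhibition at 20 µM above a set limit, cut at about 50% in these data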
#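 Test system: bacterial diaphorase enzyme (C. kluyveri); Quantity: 0.14 U/mL diaphorase, enzyme working solution; Times: reaction incubation of 16 min at room temperature; Measured by: fluorescence of resorufin formed from resazurin, Ex 544/Em 590 nm; Benchmarks: positive control minus NADH, DMSO neutral control.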
# G6PDH counter – counter-screen for G6PDH assay hits: L. mesenteroides G6PDH inhibition; Purified L. mesenteroides G6PDH, diaphorase/resazurin coupled fluorescence, 45 min; inhibition, % at 5 µM; actives 0.12% (n = 200,000); AID 1020; in the data active means inhibition above about 50%
# FLuc stim CS – firefly luciferase counter-screen for stimulation assays; P08659; ATPlite luciferase biochemical, luminescence, 10 min; 0 = ATP-free wells, 1 = DMSO control; activation factor at 10 µM; 200,000 tested, under 10 active;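 active means luciferase activation factor, scaled between plate controls, of at least 2 with compound at 10 µM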
#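 System: luciferase plus luciferin reagent, cell-free; medium: PBS as buffer for the ATP substrate; dosing: test compounds dosed from 2 mM stocks in 100% DMSO; timing: 10 min post-reagent at room temperature; measured by: luminescence measurement of luciferase light output; evaluation: luciferase activation, seen as luminescence increase over controls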
# Diaphorase act – counter-screen for diaphorase-based assays: diaphorase activators and chemical reducers; Diaphorase/resazurin coupled assay, resorufin fluorescence, 16 min; active compounds read high; 1 = vehicle wells, 0 = NADH-free wells; activation factor at 20 µM; actives 0.005% (n = 190,000); AID 1229;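 active means diaphorase activity raised at least twofold by the compound at 20 µM; inactive means activation factor below 2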
#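 Test system: Clostridium kluyveri diaphorase, purified enzyme. Buffer or medium: 50 mM HEPES pH 7.4 buffer plus MgCl2 and Tween 20. Also added: 0.114 mM NADH and 0.1 mM resazurin, final amounts. Dosing: compound 20 µM once, DMSO 1%. Schedule: 16 min enzyme reaction, ambient temperature. Detection: fluorescence of resorufin, 544 nm excitation, 590 nm emission.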
# A number is an active result; . = inactive. This is a sample that favours compounds with a hit; in the whole collection about 2.3% have one here.
SMILES,FLuc inh counter,Diaph inh CS,G6PDH counter,FLuc stim CS,Diaphorase act
CC(C)OP(=O)(OC(C)C)C(NCc1ccccc1)c1ccccc1 (stereo not given),.,.,.,.,.
CCN(CC)CCCN=C(C)c1c(O)n(-c2ccc(C)cc2)c(=O)[nH]c1=O,.,.,.,.,.
CSc1ccc(CNC(C)C(O)c2ccccc2)cc1 (stereo not given),.,.,.,.,.
CCCCC1C(=O)NC(=S)NC1=O,.,.,.,.,.
O=c1[nH]c(O)c(N=Nc2cc([N+](=O)[O-])ccc2O)c(=O)[nH]1,.,65.7,.,.,.
CCc1c(C)nc(N)nc1N1N=C1SCC(=O)OC,.,77.4,.,.,.
CN1C(=O)N(C)C(=O)C2(Cc3c(ccc4ccccc34)N(C)C2)C1=O,.,66.8,.,.,.
O=C(N/N=C\C1C(=O)NC(=S)N(c2ccccc2)C1=O)c1ccc(O)cc1 (stereo not given),.,65.2,.,.,.
CN(C)c1ccc(/C=C/C=C2/C(=O)NC(=O)N(c3ccccc3)C2=O)cc1,52.9,.,.,.,.
CCCCCCCCCOc1ccc2[nH]cc(CCN)c2c1,.,.,.,.,3.3
C[C@]12CC[C@@H]3c4ccc(O)c(O)c4CC[C@H]3[C@@H]1CC[C@@H]2O,.,69.8,.,.,.
NC(=O)c1ccc(N=Nc2c(O)[nH]c(=O)[nH]c2=O)cc1,.,.,.,.,.
COC(=O)c1ccc(NC(=O)CSc2nc3ccc(N4C(=O)C5C6C=CC(C6)C5C4=O)cc3s2)cc1 (stereo not given),.,.,.,.,.
O=c1c2ccccc2[se]n1-c1ccccc1,96.2,70.4,.,.,.
O=C(N/N=C/c1c(O)n(CCC2=CCCCC2)c(=S)[nH]c1=O)c1ccccc1,.,.,.,.,.
COc1ccc2nc(NC3=NCCN3)sc2c1,57.1,.,.,.,.
Cc1ccc2nc3c(cc2c1)CC1(C(=O)N(C)C(=O)N(C)C1=O)C1CCCCN31 (stereo not given),52.8,.,.,.,.
CCCCCn1c(NC(=O)c2ccco2)c(C(=O)OCC)c2nc3ccccc3nc21,.,68.3,.,.,.
CN1C(=O)NC(=O)/C(=C\C=C\c2ccccc2[N+](=O)[O-])C1=O,.,.,.,.,.
CN1c2ccc([N+](=O)[O-])cc2CC2(C(=O)NC(=O)N(c3ccc(Br)cc3)C2=O)C1c1ccccc1 (stereo not given),.,.,.,.,.
Cc1nc2ccccc2c(=O)n1-c1ccc(Br)cc1[N+](=O)[O-],.,69.8,.,.,.
CN1C[C@@H]2C[C@@H](c3cccn3-c3ccccn3)N3CCC[C@@]23C1=O,.,.,.,.,.
Cc1cccc(C)c1OP(N)(=O)OCC(F)(F)F (stereo not given),.,.,.,.,.
O=C(N/N=C/c1c(O)n(-c2ccccc2)c(=O)[nH]c1=O)c1ccncc1,.,.,.,.,.
CN(C)c1cccc2c(C#N)ccc(N(C)C)c12,.,72.1,.,.,.
SMILES,FLuc inh counter,Diaph inh CS,G6PDH counter,FLuc stim CS,Diaphorase act
CN(C=O)CP(=O)(O)CN(C)C=O,.,.,.,.,.
Cc1nc2c(=O)n(C)c(=O)nc-2n(C)n1,.,.,67.6,.,.
Cc1cc(C=C2C(=O)N(C)C(=S)N(C)C2=O)c(C)n1C1CCCCC1,.,.,.,.,.
Cc1ccc2c(c1)=C/C(=C\c1c(O)[nH]c(=S)[nH]c1=O)C(=O)N=2,.,53.5,.,.,.
C=CCN1C(=O)NC(=O)/C(=C/C=C/c2ccccc2)C1=O,.,.,.,.,.
O=c1c2ccccc2nc(N2CCCC2)n1-c1ccccc1,.,.,.,.,.
CCOC(=O)c1c(N)n(CCCOC(=O)c2ccco2)c2nc3ccccc3nc12,.,.,.,.,.
Nc1ccccc1C(=O)OCC(=O)c1ccc2c(c1)OCCO2,97.1,.,.,.,.
Clc1ccc(OCC#CCN2CCCCCC2)cc1,.,.,.,.,.
CC(O)(CS(=O)(=O)c1cccc(C(F)(F)F)c1)C(=O)Nc1ccc(C(F)(F)F)cc1 (stereo not given),.,.,.,.,.
Cc1cc(C=C2C(=O)NC(=S)NC2=O)c(C)n1C1CCCC1,77.2,.,.,.,.
COc1c2c(cc3c1OCO3)CC[N+](C)=C2,.,82.7,.,.,.
CCCCCn1c(=O)c(C(=O)Nc2nc(CC(=O)OCC)cs2)c(O)c2ccccc21,.,.,.,.,.
O=C(N/N=C/c1c(O)n(C2CC2)c(=S)[nH]c1=O)c1ccccc1O,.,65.7,.,.,.
CCn1nc(-c2ccccc2)nc2c(=O)n(C)c(=O)nc1-2,.,.,59.4,.,.
CNC(=O)Oc1ccc(-c2cn3cc(C)ccc3n2)cc1,97.3,.,.,.,.
CC/C(=N\N1CCCCCC1)c1c(O)n(-c2ccc(C)cc2)c(=O)[nH]c1=O,.,.,.,.,.
Oc1ccc(CC2CC3CCN2CC3)cc1O (stereo not given),.,52.8,.,.,.
CCc1c(C)nc(N)nc1N1N=C1SCC#N,.,.,.,.,.
CC(=O)c1ccc2c(c1)C1C(Cl)C(Sc3ccccc3[N+](=O)[O-])CC1C(c1ccccc1)N2 (stereo not given),.,.,.,.,.
CC(=O)c1ccc2c(c1)C1C(Cl)C(Sc3ccccc3[N+](=O)[O-])CC1C(c1ccccc1[N+](=O)[O-])N2 (stereo not given),.,63.4,.,.,.
O=C1C(=O)c2ccccc2-c2ccccc21,.,.,53.4,.,.
N=Cc1c(O)n(-c2ccc(C34CC5CC(CC(C5)C3)C4)cc2)c(=O)[nH]c1=O,.,.,.,.,.
CNC(=O)Oc1cccc(-c2cn3cc(Cl)ccc3n2)c1,94.8,.,.,.,.
CC(C(=O)O)N(C(=O)c1ccccc1)c1ccc(F)c(Cl)c1 (stereo not given),.,.,.,.,.
